Source: ChEMBL document CHEMBL3576866, “Discovery of a Cyclic Boronic Acid β-Lactamase Inhibitor (RPX7009) with Utility vs Class A Serine Carbapenemases” (J Med Chem, 2015)
The source made the active and inactive calls. The rule behind the calls is not given here.

Legend:
Klebsiella pneumoniae [1] = assay: Inhibition of Klebsiella pneumoniae KP1084 SHV-11 assessed as biapenem MIC at 4 ug/ml by broth microdilution method
Klebsiella pneumoniae [2] = assay: In vivo inhibition of KPC in Klebsiella pneumoniae KP1074 in Swiss webster neutropenic mouse lung infection model assessed as biapenem deltalog10CFU in lung at 50 mg/kg, ip administered every 2 hrs starting at 2 hrs postinfection measured after 24 hrs; format: functional
[3] = target: Beta lactamase TEM-1 (Klebsiella pneumoniae) (UniProt Q7B899); assay: Inhibition of Klebsiella pneumoniae KP1083 TEM-1 assessed as imipenem MIC at 4 ug/ml by broth microdilution method
[4] = target: Beta-lactamase TEM (Enterobacter cloacae) (UniProt Q6W9J1); assay: Inhibition of Enterobacter cloacae ECL1058 TEM-1 assessed as imipenem MIC at 4 ug/ml by broth microdilution method
[5] = Half life in rat at 1000 mg/kg, iv administered as 0.5 hrs infusion by HPLC-MS method; format: ADME, organism-based; settings: in vivo
Klebsiella pneumoniae [6] = assay: Inhibition of Klebsiella pneumoniae KP1087 CTX-M-15 assessed as ertapenem MIC at 4 ug/ml by broth microdilution method
Procedure, shortened: (§1)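 CLSI broth microdilution (M07-A9, 2012) MIC of the carbapenem against clinical serine carbapenemase-producing strain, tested alone and with the inhibitor held at a fixed 4 μg/mL.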

Klebsiella pneumoniae [7] = assay: Inhibition of Klebsiella pneumoniae KP1004 SHV-11 assessed as meropenem MIC at 4 ug/ml by broth microdilution method; procedure, shortened: as §1
[8] = target: Beta-lactamase TEM (Enterobacter cloacae) (UniProt Q6W9J1); assay: Inhibition of Enterobacter cloacae ECL1058 TEM-1 assessed as biapenem MIC at 4 ug/ml by broth microdilution method
Klebsiella pneumoniae [9] = assay: Inhibition of Klebsiella pneumoniae KP1084 SHV-11 assessed as meropenem MIC at 4 ug/ml by broth microdilution method; procedure, shortened: as §1
Klebsiella pneumoniae [10] = assay: Antibacterial activity against Klebsiella pneumoniae KP1004 by broth microdilution method; format: functional, organism-based
[11] = target: Beta lactamase TEM-1 (Klebsiella pneumoniae) (UniProt Q7B899); assay: Inhibition of Klebsiella pneumoniae KP1087 TEM-1 assessed as meropenem MIC at 4 ug/ml by broth microdilution method; procedure, shortened: as §1
[12] = AUC in human at 1 g administered as 3 hrs of infusion; format: ADME, organism-based; settings: in vivo, iv
[13] = target: Carbapenem-hydrolyzing beta-lactamase KPC (Klebsiella oxytoca) (UniProt Q848S6); assay: Inhibition of Klebsiella oxytoca KX1019 KPC-2 assessed as imipenem MIC at 4 ug/ml by broth microdilution method
[14] = target: Urokinase-type plasminogen activator (Homo sapiens, UniProt P00749); assay: Inhibition of urokinase (unknown origin) using NGK-pNA as substrate preincubated for 10 mins followed by substrate addition measured for 30 mins by spectrophotometric analysis
Procedure, shortened: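 Urokinase, from a commercial source, in 50 mM Tris-HCl, pH 8.5, 38 mM NaCl. Mixed with inhibitor at various concentrations for 10 min at 37 °C, then NGK-pNA (listed at 100 μM) added and absorbance monitored for 30 min. Rates were relative to untreated; IC50 is the concentration giving 50% inhibition.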

Escherichia coli = assay: Inhibition of Escherichia coli EC1008 CTX-M-3 assessed as cefepime MIC at 4 ug/ml by broth microdilution method
Procedure, shortened: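 CLSI broth microdilution (M07-A9) against clinical strains expressing serine β-lactamases.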

[15] = target: T1, Class A carbapenemase (Enterobacter cloacae) (UniProt A7WP95); assay: Inhibition of Enterobacter cloacae ECL1058 KPC-3 assessed as biapenem MIC at 4 ug/ml by broth microdilution method
T1 sequence (whole entry): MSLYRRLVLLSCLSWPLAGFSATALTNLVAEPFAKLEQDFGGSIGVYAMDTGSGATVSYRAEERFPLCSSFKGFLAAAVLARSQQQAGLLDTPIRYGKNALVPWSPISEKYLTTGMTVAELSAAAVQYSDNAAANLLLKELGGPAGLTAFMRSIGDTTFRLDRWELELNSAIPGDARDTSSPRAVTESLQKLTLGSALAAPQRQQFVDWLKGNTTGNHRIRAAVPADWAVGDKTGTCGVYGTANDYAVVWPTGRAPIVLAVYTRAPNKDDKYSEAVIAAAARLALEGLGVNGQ

[16] = Inhibition of chymotrypsin (unknown origin) using Suc-AAPF-AMC as substrate preincubated for 10 mins followed by substrate addition measured for 30 mins by spectrophotometric analysis; parameters: species or system Homo sapiens
Procedure, shortened: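 Chymotrypsin, from a commercial source, in 20 mM Tris-HCl, pH 8, 150 mM NaCl, 2.5 mM CaCl2. Incubated 10 min at 37 °C with varied inhibitor concentrations. Suc-AAPF-AMC (listed at 10 μM) was added and the reaction read for 30 min. Rates were relative to untreated; IC50 is the concentration giving 50% inhibition.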

Klebsiella pneumoniae [17] = assay: Inhibition of Klebsiella pneumoniae KP1087 SHV-11 assessed as meropenem MIC at 4 ug/ml by broth microdilution method; procedure, shortened: as §1
Klebsiella oxytoca = assay: Inhibition of Klebsiella oxytoca KX1017 OXA-2 assessed as imipenem MIC at 4 ug/ml by broth microdilution method
[18] = target: Beta-lactamase TEM (Enterobacter cloacae) (UniProt Q6W9J1); assay: Inhibition of Enterobacter cloacae ECL1058 TEM-1 assessed as ertapenem MIC at 4 ug/ml by broth microdilution method
Klebsiella pneumoniae [19] = assay: Inhibition of Klebsiella pneumoniae KP1087 KPC-2 assessed as meropenem MIC at 4 ug/ml by broth microdilution method; procedure, shortened: as §1
Klebsiella pneumoniae [20] = assay: Inhibition of Klebsiella pneumoniae KP1087 KPC-2 assessed as ertapenem MIC at 4 ug/ml by broth microdilution method; procedure, shortened: as §1
[21] = target: Class A carbapenemase KPC-2 (Escherichia coli) (UniProt A8DS27); assay: Inhibition of Escherichia coli EC1007 KPC-3 assessed as meropenem MIC at 4 ug/ml by broth microdilution method
Enterobacter cloacae = assay: Inhibition of Enterobacter cloacae ECL1058 SHV-11 assessed as ertapenem MIC at 4 ug/ml by broth microdilution method
[22] = target: Carbapenem-hydrolyzing beta-lactamase KPC (Klebsiella oxytoca) (UniProt Q848S6); assay: Inhibition of Klebsiella oxytoca KX1017 KPC-2 assessed as imipenem MIC at 4 ug/ml by broth microdilution method
Klebsiella pneumoniae [23] = assay: Inhibition of Klebsiella pneumoniae KP1004 KPC-2 assessed as imipenem MIC at 4 ug/ml by broth microdilution method; procedure, shortened: as §1
[24] = AUC (0 to infinity) in rat at 100 mg/kg, iv administered as 0.5 hrs infusion by HPLC-MS method; format: ADME, organism-based; parameters: dose 100 mg/kg, route intravenous, time infinity; settings: in vivo
[25] = target: Beta-lactamase (Klebsiella pneumoniae) (UniProt Q93LQ9); assay: Inhibition of Klebsiella pneumoniae KP1084 KPC-3 assessed as imipenem MIC at 4 ug/ml by broth microdilution method
[26] = target: T1, Class A carbapenemase (Enterobacter cloacae); assay: Inhibition of Enterobacter cloacae ECL1061 KPC-3 assessed as cefepime MIC at 4 ug/ml by broth microdilution method
Klebsiella pneumoniae [27] = assay: Inhibition of Klebsiella pneumoniae KP1088 SHV-11 assessed as biapenem MIC at 4 ug/ml by broth microdilution method
Procedure, shortened: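 CLSI broth microdilution (M07-A9, 2012) against the clinical K. pneumoniae isolate. Carbapenem MICs were read alone and with 9f held at a fixed 4 μg/mL.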

Klebsiella pneumoniae [28] = assay: Inhibition of Klebsiella pneumoniae KP1008 KPC-2 assessed as biapenem MIC at 4 ug/ml by broth microdilution method; procedure, shortened: as §1

Compound: O=C(O)C[C@@H]1CC[C@H](NC(=O)Cc2cccs2)B(O)O1 [VABORBACTAM]
- MIC (Klebsiella pneumoniae [1]): 0.25 µg/mL
- deltalog10CFU (Klebsiella pneumoniae [2]): -2.19
- MIC [3]: 0.13 µg/mL
- MIC [4]: 0.25 µg/mL
- half-life [5]: 24 min
- MIC (Klebsiella pneumoniae [6]): 2 µg/mL
- MIC (Klebsiella pneumoniae [7]): ≤ 0.06 µg/mL
- MIC [8]: < 0.06 µg/mL
- MIC (Klebsiella pneumoniae [9]): 0.5 µg/mL
- Activity (Klebsiella pneumoniae [10]): inactive
- MIC [11]: 1 µg/mL
- AUC at 3 h [12]: 100000 ng·h/mL
- MIC [13]: 0.13 µg/mL
- IC50 [14]: > 1000 µM
- MIC (Escherichia coli): 4 µg/mL
- MIC [15]: < 0.06 µg/mL
- IC50 [16]: > 1000 µM
- MIC (Klebsiella pneumoniae [17]): 1 µg/mL
- MIC (Klebsiella oxytoca): 0.13 µg/mL
- MIC [18]: 0.25 µg/mL
- MIC (Klebsiella pneumoniae [19]): 1 µg/mL
- MIC (Klebsiella pneumoniae [20]): 2 µg/mL
- MIC [21]: < 0.06 µg/mL
- MIC (Enterobacter cloacae): 0.25 µg/mL
- MIC [22]: 0.13 µg/mL
- MIC (Klebsiella pneumoniae [23]): ≤ 0.06 µg/mL
- AUC(0-inf) [24]: 64000 ng·h/mL
- MIC [25]: 0.25 µg/mL
- MIC [26]: 2 µg/mL
- MIC (Klebsiella pneumoniae [27]): ≤ 0.06 µg/mL
- MIC (Klebsiella pneumoniae [28]): ≤ 0.06 µg/mL
